Assay results: ChEMBL document CHEMBL1140061, “Novel azolyl-(phenylmethyl)]aryl/heteroarylamines: potent CYP26 inhibitors and enhancers of all-trans retinoic acid activity in neuroblastoma cells” (Bioorg Med Chem, 2008)
Activity calls are given as the source filed them. The calls are words filed in the database; no cut-off is given here.

How the values were obtained:
SH-SY5Y [1] = assay: Increase of CYP26B1 mRNA expression in human SH-SY5Y cells; format: functional, cell-based
Procedure, shortened: (§1)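 SH-SY5Y neuroblastoma cells were grown at 37 °C in RPMI 1640 with 10% foetal calf serum and 2 mM L-glutamine under 5% CO2. Inhibitor was given alone or with atRA (DMSO vehicle) for 24 h. Total RNA was reverse transcribed and CYP26B1 was measured by TaqMan real-time PCR, normalised to β-actin. Results are fold change versus atRA-only cells by the comparative Ct method, mean ± S.E.M., n ≥ 3.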

SH-SY5Y [2] = assay: Increase in all-trans retinoic acid-induced CYP26B1 mRNA expression in human SH-SY5Y cells at 0.01 to 10 uM after 24 hrs relative to all-trans retinoic acid; format: functional; conditions: in the assay text read “0.1 to 10 uM” for “0.01 to 10 uM”; procedure, shortened: as §1
Cytochrome P450 26A1 = target: T1, Cytochrome P450 26A1 (Homo sapiens, UniProt O43174); assay: Inhibition of CYP26A1 in human MCF7 cells
T1 sequence (O43174 whole entry): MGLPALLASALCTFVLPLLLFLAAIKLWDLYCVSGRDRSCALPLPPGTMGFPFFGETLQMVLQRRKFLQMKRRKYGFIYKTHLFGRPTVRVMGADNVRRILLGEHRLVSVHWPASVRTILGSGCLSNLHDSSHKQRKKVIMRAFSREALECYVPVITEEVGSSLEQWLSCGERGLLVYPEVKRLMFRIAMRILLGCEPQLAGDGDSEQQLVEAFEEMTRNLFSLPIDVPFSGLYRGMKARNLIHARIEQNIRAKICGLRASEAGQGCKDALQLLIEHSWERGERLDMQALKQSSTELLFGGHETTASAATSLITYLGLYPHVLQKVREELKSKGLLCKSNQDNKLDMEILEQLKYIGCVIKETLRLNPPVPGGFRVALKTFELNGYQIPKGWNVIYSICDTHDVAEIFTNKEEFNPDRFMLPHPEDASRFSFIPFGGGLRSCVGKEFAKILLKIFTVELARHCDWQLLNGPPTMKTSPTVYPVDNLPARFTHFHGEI

T47D = assay: Inhibition of all-trans retinoic acid metabolism in human T47D cells; format: functional, cell-based
SH-SY5Y [3] = assay: Increase of all-trans retinoic acid-induced CYP26B1 mRNA expression in human SH-SY5Y cells at 1 uM after 24 hrs relative to all-trans retinoic acid; format: functional; procedure, shortened: as §1
SH-SY5Y [4] = assay: Increase in all-trans retinoic acid-induced CYP26B1 mRNA expression in human SH-SY5Y cells at 10 uM relative to R116010; format: functional, cell-based

| IC50 (Cytochrome P450 26A1) | Structure (SMILES) | also measured |
| --- | --- | --- |
| 1.5 µM | c1ccc(C(c2ccc(Nc3nc4ccccc4s3)cc2)n2ccnc2)cc1 (stereo unspecified) | Activity (SH-SY5Y [1]): inactive; fold change (FC) (SH-SY5Y [2]): 2 |
| 0.9 µM | c1ccc(C(c2ccc(Nc3nc4ccccc4o3)cc2)n2ccnc2)cc1 (stereo unspecified) | Activity (SH-SY5Y [1]): inactive; fold change (FC) (SH-SY5Y [2]): 4 |
| – | C[C@H]([C@@H](c1ccc(Nc2nc3ccccc3s2)cc1)n1ccnc1)N(C)C | IC50 (T47D): 0.0087 µM; fold change (FC) (SH-SY5Y [3]): 5 |
| 2.5 µM | c1ccc(C(c2ccc(Nc3nc4ccccc4[nH]3)cc2)n2ccnc2)cc1 (stereo unspecified) | – |
| 5 µM | c1ccc(Nc2ccc(C(c3ccccc3)n3ccnc3)cc2)cc1 (stereo unspecified) | – |
| 4.5 µM | CCc1ccc(C(c2cc3ccccc3o2)n2cncn2)cc1 (stereo unspecified) | – |
| 0.5 µM | c1ccc(C(c2ccc(Nc3ccc4ccccc4c3)cc2)n2ccnc2)cc1 (stereo unspecified) | Activity (SH-SY5Y [1]): inactive; Activity (SH-SY5Y [4]): Active |
| 35 µM | CC(c1ccc(Nc2ccccc2)cc1)n1ccnc1 (stereo unspecified) | – |
| > 50 µM | CC(c1ccc(Nc2ccccc2)cc1)n1cncn1 (stereo unspecified) | – |
| 5 µM | c1ccc(Nc2ccc(C(c3ccccc3)n3cncn3)cc2)cc1 (stereo unspecified) | Activity (SH-SY5Y [3]): inactive |
| 15 µM | CC(c1ccc(Nc2ccc3ccccc3c2)cc1)n1ccnc1 (stereo unspecified) | – |
| 1 µM | c1ccc(C(c2ccc(Nc3ccc4c(c3)CCC4)cc2)n2ccnc2)cc1 (stereo unspecified) | – |
| 7 µM | c1ccc(-c2ccc(C(c3cc4ccccc4o3)n3cncn3)cc2)cc1 (stereo unspecified) | – |
